Experiments:
human eosinophils [1] = assay: Chemotactic deactivation of eosinophils, assessed by response to Val-Gly-Ser-Glu; type: cell-based; settings: for deactivation (qualitative): 10-r' M tetrapeptide, response to valyl-tetrapeptide, Fig. 3
Outline: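 Leukocytes from hypereosinophilic donors were dextran-sedimented, washed and resuspended in HBSS with 0.4% ovalbumin and Tris-HCl pH 7.4. Eosinophils were preincubated 2–40 min at 37°C with graded valyl- or alanyl-tetrapeptide, then washed three times. They were then challenged in a Boyden chamber (3-µm filter) with 10^-7 M valyl-tetrapeptide. Residual response is given as % of buffer-treated cells, mean ±1 SD of three experiments.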

human eosinophils [2] = assay: Cross-deactivation of eosinophils, assessed by response to C5a; type: cell-based; settings: 10-12 M tetrapeptide pretreatment; Fig. 4
Outline: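 Eosinophils in HBSS-ovalbumin were pretreated 2–40 min at 37°C with graded valyl- or alanyl-tetrapeptide and washed three times. They were then challenged in a Boyden chamber with C5a at the level derived from 2.5 µg equivalent of C5/ml. C5a came from tryptic digestion of human plasma C5, heated 20 min at 61°C and centrifuged. Results are % of buffer-treated control, mean ±1 SD, three experiments.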

human eosinophils [3] = assay: Modulation; type: cell-based; settings: for irreversible inhibition of the eosinophil response to 10-7 M valyl-tetrapeptide: neutrophil comparison; for inhibition of response to 10-7 M valyl-tetrapeptide: pretreatment with 10^-7 M tripeptide followed by washing; for inhibition of the valyl-tetrapeptide effect: 10^-7 M tripeptide added with the stimulus
Outline: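 Tripeptides or amides were added to the stimulus compartment with 10^-7 M valyl-tetrapeptide or to the cell compartment. Alternatively, eosinophils were preincubated with them 20 min at 37°C and washed three times. Migration in a modified Boyden chamber (3-µm filter, 2½–3 h, 37°C) was counted as net eosinophils/hpf. It is expressed as % of the response of buffer-treated cells.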

human eosinophils [4] = assay: Suppression of the eosinophil chemotactic response to C5a by tripeptides; type: cell-based; settings: for inhibition of response to C5a: pretreatment with 10^-7 M tripeptide followed by washing; for inhibition of the C5a-stimulated response: 10^-7 M tripeptide added with the stimulus
Outline: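 NH2-terminal tripeptide was added to the stimulus compartment with C5a in two experiments. In three experiments, eosinophils were pretreated with COOH-terminal tripeptide and washed. The C5a stimulus was a tryptic digest of purified human plasma C5, heat-treated 20 min at 61°C.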

neutrophils = assay: Neutrophil chemotaxis to valyl-tetrapeptide and its inhibition by tripeptides; type: cell-based, human; settings: for irreversible inhibition of the neutrophil response: response to 10^-7 M valyl-tetrapeptide; for inhibition of the response of neutrophils: tripeptide added to the stimulus, equimolar to valyl-tetrapeptide; for chemotactic response of neutrophils: valyl-tetrapeptide stimulus, neutrophils purified to 98%
Outline: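 Neutrophils from normal donors were isolated on Ficoll-Hypaque to 98% purity, washed and resuspended in HBSS-ovalbumin. They were tested in modified Boyden chambers with a 3-µm filter against 10^-7 M valyl-tetrapeptide, with or without NH2- or COOH-terminal tripeptide, for 2½–3 h at 37°C. Migrated cells were counted blind in 10 hpf from duplicate chambers as net neutrophils/hpf.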

human eosinophils [5] = assay: Eosinophil chemotaxis in modified Boyden chambers; type: cell-based; settings: for chemotactic activity (qualitative): eosinophils; for magnitude of the maximum eosinophil response (rank among tetrapeptides): Discussion, Fig. 1
Outline: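 Blood from donors with 26–89% eosinophilia was citrate/dextran-sedimented 30 min at 37°C and centrifuged 100 g for 10 min. Leukocytes were washed three times into HBSS-0.4% ovalbumin-Tris pH 7.4. Stimuli in the lower compartment were separated from cells by a 3-µm filter, incubated 2½–3 h at 37°C. Fixed, stained filters were read blind at background depth (2–8 cells/hpf), 10 hpf from duplicate chambers, as net cells/hpf.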

human eosinophils [6] = type: cell-based
Outline: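 Eosinophils were pretreated 20 min at 37°C with deactivating valyl-tetrapeptide or COOH-terminal tripeptide, with Val-Gly-Ser present at graded concentrations. They were then washed three times. Residual chemotactic response to 10^-7 M valyl-tetrapeptide was measured in Boyden chambers. It is expressed as mean % of buffer-exposed control response, from two experiments with different donors.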

Molecule: Ala-Gly-Ser-Glu
- deactivation (qualitative) (human eosinophils [1]): substantial deactivation
- effect on eosinophil responsiveness to C5a (human eosinophils [2]): did not decrease

Molecule: Gly-Ser-Glu
- effect when mixed with stimulus (human eosinophils [3]; 10^-7 M mixed with an equimolar quantity of valyl-tetrapeptide stimulus): ineffective
- irreversible inhibition of the eosinophil response to 10-7 M valyl-tetrapeptide (human eosinophils [3]; experiment 1): 61%
- irreversible inhibition of the eosinophil response to 10-7 M valyl-tetrapeptide (human eosinophils [3]; experiment 2): 74%
- inhibition of response to 10-7 M valyl-tetrapeptide (human eosinophils [3]; experiment 2 of three): 62%
- inhibition of response to 10-7 M valyl-tetrapeptide (human eosinophils [3]; experiment 3 of three): 48%
- inhibition of response to C5a (human eosinophils [4]; experiment 1 of three): 71%
- inhibition of response to C5a (human eosinophils [4]; experiment 2 of three): 53%
- inhibition of response to C5a (human eosinophils [4]; experiment 3 of three): 37%
- irreversible inhibition of the neutrophil response (neutrophils; experiment 1): 33%
- irreversible inhibition of the neutrophil response (neutrophils; experiment 2): 28%
- chemotactic activity (qualitative) (human eosinophils [5]): only marginally chemotactic

Molecule: Leu- Ser-Glu [Leu-Ser-Glu]
- maximum activity as fraction of maximum chemotactic activity of tetrapeptides (human eosinophils [5]; versus maximum obtained with 10^-7 M tetrapeptides, Fig. 2): approximately two-thirds

Molecule: Leu-Gly-Ser-Glu
- magnitude of the maximum eosinophil response (rank among tetrapeptides) (human eosinophils [5]): the least

Molecule: Phe-Gly-Ser-Glu
- deactivating activity (qualitative) (human eosinophils [1]; at 10^-6 M): comparable to 10-~ M alanyl-tetrapeptide
- deactivating activity (qualitative) (human eosinophils [1]; at 10^-7 M): minimally evident
- magnitude of the maximum eosinophil response (rank among tetrapeptides) (human eosinophils [5]): greatest maximum response

Molecule: Val-Gly-Ser
- protection against the COOH-terminal tripeptide (human eosinophils [6]; at an equimolar concentration or at a 10-fold excess): no protection
- protection from deactivation by valyl-tetrapeptide (human eosinophils [6]; equimolar concentration of tripeptide and deactivating valyl-tetrapeptide): 40-50%
- protection from deactivation by valyl-tetrapeptide (qualitative) (human eosinophils [6]; tripeptide at 10^-7 M with 10^-8 M valyl-tetrapeptide): completely protective
- inhibition of the valyl-tetrapeptide effect (human eosinophils [3]; experiment 1 of two): 47%
- inhibition of the valyl-tetrapeptide effect (human eosinophils [3]; experiment 2 of two): 61%
- inhibition of the eosinophil response (human eosinophils [3]; on the stimulus side with 10^-7 M valyl-tetrapeptide, equimolar concentrations, Discussion, Fig. 5): 50-60%
- inhibition of the eosinophil response (human eosinophils [3]; tripeptide added to the 10^-7 M tetrapeptide stimulus at approximately an equimolar concentration, Fig. 5, Results): 50%
- inhibition of the C5a-stimulated response (human eosinophils [4]; experiment 1 of two): 18%
- inhibition of the C5a-stimulated response (human eosinophils [4]; experiment 2 of two): 29%
- reduction of the neutrophil response to 10-7 M valyl-tetrapeptide (neutrophils; equimolar concentrations, Discussion): Approximately 50%
- inhibition of the response of neutrophils (neutrophils; experiment 1): 49%
- inhibition of the response of neutrophils (neutrophils; experiment 2): 54%
- chemotactic activity (qualitative) (human eosinophils [5]): only marginally chemotactic

Molecule: Val-Gly-Ser-Glu
- deactivation (qualitative) (human eosinophils [1]): substantial deactivation
- chemotactic response of neutrophils (neutrophils; experiment 1): 16.9 neutrophils/hpf
- chemotactic response of neutrophils (neutrophils; experiment 2): 21.4 neutrophils/hpf
- control chemotactic response (human eosinophils [5]; 10^-7 M stimulus, Table I, donor 2 (37% eosinophilia)): 12.3 net eosinophils per hpf
- control chemotactic response (human eosinophils [5]; 10^-7 M stimulus, Table II, experiment 2, buffer-exposed cells): 11.7 net eos/hpf
- chemotactic response of eosinophils (human eosinophils [5]; valyl-tetrapeptide stimulus, neutrophil comparison, experiment 2): 15.3 eosinophils (eos)/hpf
- effect on eosinophil responsiveness to C5a (human eosinophils [2]): did not decrease

B1: C5a: prepared by tryptic digestion of purified C5 prepared from human plasma (protein, UniProt P01031 678-751, looked up)
C5a anaphylatoxin: TLQKKIEEIAAKYKHSVVKKCCYDGACVNNDETCEQRAARISLGPRCIKAFTECCVVASQLRANISHKDMQLGR
modifications: C5a anaphylatoxin
- control chemotactic response (human eosinophils [5]; C5a derived from 2.5 µg equivalent of C5/ml, Fig. 4, donor 2 (43% eosinophilia)): 16.5 net eos/hpf
- control chemotactic response (human eosinophils [5]; C5a derived from 2.5 µg equivalent of C5/ml, Fig. 4, donor 3 (59% eosinophilia)): 18.8 net eos/hpf

Source: publication PMC2190483 (The Journal of Experimental Medicine, 1976)
